Tests used:
Rattus norvegicus = experiment: Antiinflammatory activity in Wistar rat assessed as inhibition of carrageenan-induced paw edema administered 30 mins prior challenge measured after 3 hrs; format: functional
In short: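 Rats were dosed orally. Thirty minutes later, 1% carrageenan was injected subcutaneously into the plantar surface of the hind paw, and paw volume was remeasured 3 h afterward. Percent inhibition came from comparing the volume increase against a control group. ED50 (dose giving 50% inhibition) was derived from least-squares probit response vs log dose regression.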

[1] = Acute toxicity in ip dosed ddY mouse measured after 168 hrs; format: organism-based; details: in vivo
In short: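 Male ddY mice, four per group, given a single ip injection; deaths assessed 168 h after dosing. LD50 calculated by the method of Weil.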

Mus musculus = experiment: Analgesic activity in ip dosed ddY mouse assessed as prevention of pseudoavoidance reflex co-administered with 5 mg/kg, sc morphine hydrochloride by tail pinch method; format: functional
In short: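 Groups of eight male ddY mice (25–30 g) got the compound ip as a suspension in 0.5% CMC, together with a threshold dose of morphine hydrochloride (5 mg/kg sc). The read-out was prevention of pseudoavoidance reflexes (biting, squeaking, looking backward) after tail pinching with forceps. ED50 was calculated by the Litchfield–Wilcoxon method.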

Row | SMILES | ED50 (Rattus norvegicus) [mg/kg] | LD50 at 168 h [1] [mg/kg] | ED50 (Mus musculus) [mg/kg]
1 | COC(=O)Cc1cc(OS(C)(=O)=O)cc(-c2ccc(Cl)cc2)c1 | > 100 | 1130 | 
2 | CCOC(=O)Cc1cc(O)cc(-c2ccc(Cl)cc2)c1 | > 100 | > 1600 | 
3 | COc1cc(CC(=O)O)cc(-c2ccc(F)cc2)c1 | 50 | 565 | 
4 | CCOc1cc(CC(=O)O)cc(-c2ccc(Cl)cc2)c1 | 51 | 284 | 
5 | COc1cc(CCC(=O)O)cc(-c2ccc(Cl)cc2)c1 | > 100 | 284 | 
6 | COC(=O)Cc1cc(OC)cc(-c2ccc(Cl)cc2)c1 | 35 | 1600 | 
7 | CCCCCOc1cc(CC(=O)O)cc(-c2ccc(Cl)cc2)c1 | > 100 | 475 | 
8 | COc1cc(CC(=O)O)cc(-c2ccccc2Cl)c1 | 39 | 252 | 195
9 | CCCCOc1cc(CC(=O)O)cc(-c2ccccc2)c1 | > 100 | > 1600 | 
10 | COC(=O)Cc1cc(OC(C)=O)cc(-c2ccc(Cl)cc2)c1 | > 100 | > 1600 | 
11 | CC(C)Cc1ccc(C(C)C(=O)O)cc1 (stereo unspecified) [IBUPROFEN] | 25 | 336 | 69
12 | CCCCCOc1cc(CC(=O)O)cc(-c2ccccc2)c1 | > 100 | 1130 | 
13 | COc1ccc(-c2cc(CC(=O)O)cc(OC)c2)cc1 | > 100 | 636 | 165
14 | COc1cc(CC(=O)O)cc(-c2ccc(C)cc2)c1 | > 100 | 566 | 
15 | CCCOc1cc(CC(=O)O)cc(-c2ccc(Cl)cc2)c1 | 97 | 400 | 
16 | CCOc1cc(CC(=O)O)cc(-c2ccccc2)c1 | > 100 | 400 | 
17 | COc1cc(CCO)cc(-c2ccc(Cl)cc2)c1 | 47 | 673 | 
18 | CC(C)COc1cc(CC(=O)O)cc(-c2ccccc2)c1 | > 100 | 566 | 

Row | SMILES | ED50 (Rattus norvegicus) [mg/kg] | LD50 at 168 h [1] [mg/kg] | ED50 (Mus musculus) [mg/kg]
19 | CCCCOc1cc(CC(=O)O)cc(-c2ccc(Cl)cc2)c1 | > 100 | 237 | 
20 | CCCOc1cc(CC(=O)O)cc(-c2ccccc2)c1 | > 100 | 475 | 
21 | CC(C)COc1cc(CC(=O)O)cc(-c2ccc(Cl)cc2)c1 | > 100 | 139 | 
22 | COc1cc(CC(=O)O)cc(-c2ccc(Cl)cc2Cl)c1 | 70 | 336 | 
23 | CCOC(=O)Cc1cc(OC)cc(-c2ccc(Cl)cc2)c1 | 29 | 1130 | 
24 | COc1cc(CC(N)=O)cc(-c2ccc(Cl)cc2)c1 | > 100 | > 1600 | 
25 | Cc1cc(CC(=O)O)cc(OCC(C)C)c1 | > 100 | 1000 | 
26 | COC(=O)Cc1cc(O)cc(-c2ccc(Cl)cc2)c1 | > 100 | > 1600 | 
27 | COc1cc(CC(=O)O)cc(C2CCCCC2)c1 | > 100 | 564 | 
28 | COc1cc(CC(=O)O)cc(-c2ccc(Cl)cc2)c1 | 11 | 570 | 38
29 | COc1cc(C)cc(CC(=O)O)c1 | > 100 | 673 | 
30 | COc1cccc(CC(=O)O)c1 | > 100 | 504 | 
31 | CCCCOc1cc(C)cc(CC(=O)O)c1 | > 100 | 673 | 
32 | COc1cc(CC(=O)NO)cc(-c2ccc(Cl)cc2)c1 | > 100 | > 1600 | 
33 | COc1cc(C(=O)O)cc(-c2ccc(Cl)cc2)c1 | > 100 | 1130 | 
34 | COc1cc(CC(=O)O)cc(-c2ccccc2)c1 | 60 | 566 | 
35 | O=C(O)Cc1cc(O)cc(-c2ccc(Cl)cc2)c1 | > 100 | 141 | 
36 | COc1cc(CC(=O)O)cc(C(C)C)c1 | > 100 | 1600 | 

From ChEMBL document CHEMBL3244229, “Nonsteroidal antiinflammatory agents. 1. 5-Alkoxy-3-biphenylylacetic acids and related compounds as new potential antiinflammatory agenst” (J Med Chem, 1977)
